Calls of active or inactive are those of the source. The rule behind the calls is not given here.

The subject of one test is Human immunodeficiency virus 1. As to the kind of experiment: Antiviral activity against HIV1 harboring wild type 8.9NSX with gag T81A mutant infected in HEK293T cells assessed as inhibition of viral replication after 48 hrs by luciferase assay. It counts as functional, organism-based. The settings on record: HEK-293T. A digest of the protocol:
(§1)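 Resistance vectors were made by cotransfecting HEK293T cells with a p8.9NSX-derived gag-pol vector carrying the matrix/protease variant, a VSV-G plasmid and a firefly luciferase plasmid. At 16 h, producer cells were reseeded in graded PI concentrations, and vectors were harvested 24 h later to infect fresh HEK293T cells. Luciferase was read 48 h postinfection relative to no-drug controls. EC50 came from linear regression, expressed as fold change versus WT subtype B p8.9NSX, mean of ≥2 experiments.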
`CC(C)CN(C[C@@H](O)[C@H](Cc1ccccc1)NC(=O)O[C@H]1CCOC1)S(=O)(=O)c1ccc(N)cc1` [AMPRENAVIR]: the inhibition result is “inactive”.

Regarding `COC(=O)N[C@H](C(=O)N[C@@H](Cc1ccccc1)[C@@H](O)CN(Cc1ccc(-c2ccccn2)cc1)NC(=O)[C@@H](NC(=O)OC)C(C)(C)C)C(C)(C)C`, the inhibition result was “inactive”.

Turning to `Cc1c(O)cccc1C(=O)N[C@@H](CSc1ccccc1)[C@H](O)CN1C[C@H]2CCCC[C@H]2C[C@H]1C(=O)NC(C)(C)C` [NELFINAVIR], the inhibition entry was “inactive”.

For the next test, the system named is Human immunodeficiency virus 1. As to the kind of experiment: Ratio of EC50 for HIV1 harboring HIV1 harboring wild type 8.9NSX with gag […] and T81A mutant to EC50 for wild type HIV1.
Conditions: not given
It counts as functional. A digest of the protocol: as §1
For `CC(C)CN(C[C@@H](O)[C@H](Cc1ccccc1)NC(=O)O[C@H]1CCOC1)S(=O)(=O)c1ccc(N)cc1` [AMPRENAVIR], the “Ratio EC50” value is on record as 3.

Take `CC(C)(C)NC(=O)[C@@H]1C[C@@H]2CCCC[C@@H]2CN1C[C@@H](O)[C@H](Cc1ccccc1)NC(=O)[C@H](CC(N)=O)NC(=O)c1ccc2ccccc2n1` [SAQUINAVIR]: the “Ratio EC50” value stood at 3.

Take `CC(C)(C)NC(=O)[C@@H]1CN(Cc2cccnc2)CCN1C[C@@H](O)C[C@@H](Cc1ccccc1)C(=O)N[C@H]1c2ccccc2C[C@H]1O.O` [INDINAVIR]: the “Ratio EC50” value came to 3.

For `Cc1cccc(C)c1OCC(=O)N[C@@H](Cc1ccccc1)[C@@H](O)C[C@H](Cc1ccccc1)NC(=O)[C@H](C(C)C)N1CCCNC1=O` [LOPINAVIR], the “Ratio EC50” value turned out to be 3.

In the case of `CCC[C@@]1(CCc2ccccc2)CC(O)=C([C@H](CC)c2cccc(NS(=O)(=O)c3ccc(C(F)(F)F)cn3)c2)C(=O)O1` [TIPRANAVIR], the “Ratio EC50” value is 3.

Turning to `CC(C)CN(C[C@@H](O)[C@H](Cc1ccccc1)NC(=O)O[C@H]1CO[C@H]2OCC[C@H]21)S(=O)(=O)c1ccc(N)cc1` [DARUNAVIR], the “Ratio EC50” value is 3.

As for `Cc1c(O)cccc1C(=O)N[C@@H](CSc1ccccc1)[C@H](O)CN1C[C@H]2CCCC[C@H]2C[C@H]1C(=O)NC(C)(C)C` [NELFINAVIR], the “Ratio EC50” value came to 3.

The next test deals with Human immunodeficiency virus 1. As to the kind of experiment: Antiviral activity against 8gpNS with amino acid 116 insertion removed HIV1 infected in HEK293T cells assessed as inhibition of viral replication after 48 hrs by luciferase assay. Particulars: HEK-293T. The class given is functional, organism-based. A digest of the protocol:
as §1
`CC(C)CN(C[C@@H](O)[C@H](Cc1ccccc1)NC(=O)O[C@H]1CCOC1)S(=O)(=O)c1ccc(N)cc1` [AMPRENAVIR]: the inhibition result is “inactive”.

For `CC(C)(C)NC(=O)[C@@H]1C[C@@H]2CCCC[C@@H]2CN1C[C@@H](O)[C@H](Cc1ccccc1)NC(=O)[C@H](CC(N)=O)NC(=O)c1ccc2ccccc2n1` [SAQUINAVIR], the inhibition entry was “inactive”.

As to `COC(=O)N[C@H](C(=O)N[C@@H](Cc1ccccc1)[C@@H](O)CN(Cc1ccc(-c2ccccn2)cc1)NC(=O)[C@@H](NC(=O)OC)C(C)(C)C)C(C)(C)C`, the inhibition entry is “inactive”.

Turning to `CC(C)(C)NC(=O)[C@@H]1CN(Cc2cccnc2)CCN1C[C@@H](O)C[C@@H](Cc1ccccc1)C(=O)N[C@H]1c2ccccc2C[C@H]1O.O` [INDINAVIR], the inhibition entry was “inactive”.

For `Cc1cccc(C)c1OCC(=O)N[C@@H](Cc1ccccc1)[C@@H](O)C[C@H](Cc1ccccc1)NC(=O)[C@H](C(C)C)N1CCCNC1=O` [LOPINAVIR], the inhibition entry is “inactive”.

Take `CCC[C@@]1(CCc2ccccc2)CC(O)=C([C@H](CC)c2cccc(NS(=O)(=O)c3ccc(C(F)(F)F)cn3)c2)C(=O)O1` [TIPRANAVIR]: the inhibition result is “inactive”.

Consider `CC(C)CN(C[C@@H](O)[C@H](Cc1ccccc1)NC(=O)O[C@H]1CO[C@H]2OCC[C@H]21)S(=O)(=O)c1ccc(N)cc1` [DARUNAVIR], for which the inhibition result is “inactive”.

With `Cc1c(O)cccc1C(=O)N[C@@H](CSc1ccccc1)[C@H](O)CN1C[C@H]2CCCC[C@H]2C[C@H]1C(=O)NC(C)(C)C` [NELFINAVIR], the inhibition result was “inactive”.

The next test relates to Human immunodeficiency virus 1. As to the kind of experiment: Antiviral activity against HIV1 harboring wild type 8.9NSX with mutant amino acid 116 insertion infected in HEK293T cells assessed as inhibition of viral replication after 48 hrs by luciferase assay. It counts as functional, organism-based. Particulars: HEK-293T. A digest of the protocol:
as §1
On to `CC(C)CN(C[C@@H](O)[C@H](Cc1ccccc1)NC(=O)O[C@H]1CCOC1)S(=O)(=O)c1ccc(N)cc1` [AMPRENAVIR], for which the inhibition entry was “inactive”.

Turning to `CC(C)(C)NC(=O)[C@@H]1C[C@@H]2CCCC[C@@H]2CN1C[C@@H](O)[C@H](Cc1ccccc1)NC(=O)[C@H](CC(N)=O)NC(=O)c1ccc2ccccc2n1` [SAQUINAVIR], the inhibition result is “inactive”.

For `COC(=O)N[C@H](C(=O)N[C@@H](Cc1ccccc1)[C@@H](O)CN(Cc1ccc(-c2ccccn2)cc1)NC(=O)[C@@H](NC(=O)OC)C(C)(C)C)C(C)(C)C`, the inhibition result was “inactive”.

For the molecule `CC(C)(C)NC(=O)[C@@H]1CN(Cc2cccnc2)CCN1C[C@@H](O)C[C@@H](Cc1ccccc1)C(=O)N[C@H]1c2ccccc2C[C@H]1O.O` [INDINAVIR], the inhibition entry was “inactive”.

As to `Cc1cccc(C)c1OCC(=O)N[C@@H](Cc1ccccc1)[C@@H](O)C[C@H](Cc1ccccc1)NC(=O)[C@H](C(C)C)N1CCCNC1=O` [LOPINAVIR], the inhibition result is “inactive”.

For `CCC[C@@]1(CCc2ccccc2)CC(O)=C([C@H](CC)c2cccc(NS(=O)(=O)c3ccc(C(F)(F)F)cn3)c2)C(=O)O1` [TIPRANAVIR], the inhibition result was “inactive”.

`CC(C)CN(C[C@@H](O)[C@H](Cc1ccccc1)NC(=O)O[C@H]1CO[C@H]2OCC[C@H]21)S(=O)(=O)c1ccc(N)cc1` [DARUNAVIR]: the inhibition result is “inactive”.

As for `Cc1c(O)cccc1C(=O)N[C@@H](CSc1ccccc1)[C@H](O)CN1C[C@H]2CCCC[C@H]2C[C@H]1C(=O)NC(C)(C)C` [NELFINAVIR], the inhibition entry is “inactive”.

A further test deals with Human immunodeficiency virus 1. As to the kind of experiment: Antiviral activity against HIV1 harboring mutant protease with matrix K76R mutant infected in HEK293T cells assessed as inhibition of viral replication after 48 hrs by luciferase assay. It counts as functional, organism-based. Particulars: HEK-293T. A digest of the protocol:
as §1
Consider `CC(C)CN(C[C@@H](O)[C@H](Cc1ccccc1)NC(=O)O[C@H]1CCOC1)S(=O)(=O)c1ccc(N)cc1` [AMPRENAVIR], for which the inhibition result is “inactive”.

Consider `COC(=O)N[C@H](C(=O)N[C@@H](Cc1ccccc1)[C@@H](O)CN(Cc1ccc(-c2ccccn2)cc1)NC(=O)[C@@H](NC(=O)OC)C(C)(C)C)C(C)(C)C`, for which the inhibition result is “inactive”.

For the molecule `CC(C)(C)NC(=O)[C@@H]1CN(Cc2cccnc2)CCN1C[C@@H](O)C[C@@H](Cc1ccccc1)C(=O)N[C@H]1c2ccccc2C[C@H]1O.O` [INDINAVIR], the inhibition result is “inactive”.

Regarding `Cc1cccc(C)c1OCC(=O)N[C@@H](Cc1ccccc1)[C@@H](O)C[C@H](Cc1ccccc1)NC(=O)[C@H](C(C)C)N1CCCNC1=O` [LOPINAVIR], the inhibition result was “inactive”.

With `Cc1c(O)cccc1C(=O)N[C@@H](CSc1ccccc1)[C@H](O)CN1C[C@H]2CCCC[C@H]2C[C@H]1C(=O)NC(C)(C)C` [NELFINAVIR], the inhibition result is “inactive”.

The next test has as its system Human immunodeficiency virus 1. As to the kind of experiment: Antiviral activity against HIV1 harboring mutant protease with matrix Y79F mutant infected in HEK293T cells assessed as inhibition of viral replication after 48 hrs by luciferase assay. The class given is functional, organism-based. The settings on record: HEK-293T. In a few lines: as §1
For `CC(C)CN(C[C@@H](O)[C@H](Cc1ccccc1)NC(=O)O[C@H]1CCOC1)S(=O)(=O)c1ccc(N)cc1` [AMPRENAVIR], the inhibition entry is “inactive”.

On to `COC(=O)N[C@H](C(=O)N[C@@H](Cc1ccccc1)[C@@H](O)CN(Cc1ccc(-c2ccccn2)cc1)NC(=O)[C@@H](NC(=O)OC)C(C)(C)C)C(C)(C)C`, for which the inhibition result is “inactive”.

For `CC(C)(C)NC(=O)[C@@H]1CN(Cc2cccnc2)CCN1C[C@@H](O)C[C@@H](Cc1ccccc1)C(=O)N[C@H]1c2ccccc2C[C@H]1O.O` [INDINAVIR], the inhibition entry was “inactive”.

As to `Cc1cccc(C)c1OCC(=O)N[C@@H](Cc1ccccc1)[C@@H](O)C[C@H](Cc1ccccc1)NC(=O)[C@H](C(C)C)N1CCCNC1=O` [LOPINAVIR], the inhibition result was “inactive”.

Consider `Cc1c(O)cccc1C(=O)N[C@@H](CSc1ccccc1)[C@H](O)CN1C[C@H]2CCCC[C@H]2C[C@H]1C(=O)NC(C)(C)C` [NELFINAVIR], for which the inhibition entry is “inactive”.

The next test concerns Human immunodeficiency virus 1. As to the kind of experiment: Antiviral activity against HIV1 harboring mutant protease with matrix A81T mutant infected in HEK293T cells assessed as inhibition of viral replication after 48 hrs by luciferase assay. It counts as functional, organism-based. Particulars: HEK-293T. In a few lines:
as §1
In the case of `CC(C)CN(C[C@@H](O)[C@H](Cc1ccccc1)NC(=O)O[C@H]1CCOC1)S(=O)(=O)c1ccc(N)cc1` [AMPRENAVIR], the inhibition entry is “inactive”.

`COC(=O)N[C@H](C(=O)N[C@@H](Cc1ccccc1)[C@@H](O)CN(Cc1ccc(-c2ccccn2)cc1)NC(=O)[C@@H](NC(=O)OC)C(C)(C)C)C(C)(C)C`: the inhibition result is “inactive”.

With `CC(C)(C)NC(=O)[C@@H]1CN(Cc2cccnc2)CCN1C[C@@H](O)C[C@@H](Cc1ccccc1)C(=O)N[C@H]1c2ccccc2C[C@H]1O.O` [INDINAVIR], the inhibition entry is “inactive”.

For the molecule `Cc1cccc(C)c1OCC(=O)N[C@@H](Cc1ccccc1)[C@@H](O)C[C@H](Cc1ccccc1)NC(=O)[C@H](C(C)C)N1CCCNC1=O` [LOPINAVIR], the inhibition entry is “inactive”.

For `Cc1c(O)cccc1C(=O)N[C@@H](CSc1ccccc1)[C@H](O)CN1C[C@H]2CCCC[C@H]2C[C@H]1C(=O)NC(C)(C)C` [NELFINAVIR], the inhibition entry was “inactive”.

The values above are taken from ChEMBL document CHEMBL1687847, “Three residues in HIV-1 matrix contribute to protease inhibitor susceptibility and replication capacity” (2011).
